Measured values taken from paper PMC7709506 (ESMO Open, 2020).

Experiment: Safety and tolerability
Format: in vivo, human
In short: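 Open-label multicentre phase I/IIa trial in adults with advanced or metastatic solid tumours. Part 1 used 3+3 oral capsule escalation at 50–800 mg/day to define DLT and MTD. Part 2 gave tablets. Treatment continued until progression, intolerable AE or study end, with dose decisions by a safety monitoring board. AEs of special interest were monitored. The safety population was all dosed patients, summarised by dose level.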

[1] = 30 patients treated with 400 mg/day

## Cn1cc(-c2ccc3c(c2)ncn3-c2cc(NS(=O)(=O)C3CC3)cc(-c3ccc(F)cc3F)c2)cn1 [ODM-203]
[1]
  Hyperbilirubinaemia: 36.7%
  increased blood bilirubin: 50.0%
Grade 3–5, all doses (n=84)
  Alopecia: 1 (1.2) n (%)
  Arthralgia: 2 (2.4) n (%)
  Asthenia: 2 (2.4) n (%)
  Blood bilirubin increased: 20 (23.8) n (%)
  Conjugated bilirubin increased: 0 n (%)
  Decreased appetite: 0 n (%)
  Diarrhoea: 5 (6.0) n (%)
  Dry mouth: 0 n (%)
  Dry skin: 0 n (%)
  Dysgeusia: 0 n (%)
  Epistaxis: 0 n (%)
  Fatigue: 5 (6.0) n (%)
  Hyperbilirubinaemia: 16 (19.0) n (%)
  Hyperphosphataemia: 0 n (%)
  Hypertension: 3 (3.6) n (%)
  Jaundice: 2 (2.4) n (%)
  Mucosal inflammation: 0 n (%)
  Myalgia: 2 (2.4) n (%)
  Nasal dryness: 0 n (%)
  Nausea: 0 n (%)
  Onycholysis: 1 (1.2) n (%)
  Palmar-plantar eryrthodysaestesia: 4 (4.8) n (%)
  Stomatitis: 3 (3.6) n (%)
  Vomiting: 0 n (%)
  Weight decreased: 1 (1.2) n (%)
N=84
  dose reduction due to arthralgia: 2 patients
  dose reduction due to increased blood bilirubin: 2 patients
  dose reduction due to palmar-plantar erythrodysesthesia syndrome: 3 patients
  treatment interruption due to hyperbilirubinaemia: 8 patients
  treatment interruption due to increase in blood bilirubin: 16 patients
Total (N=84)
  AE leading to death: 7 (8.3) n (%)
  AE leading to discontinuation: 30 (35.7) n (%)
  AE leading to dose reduction: 9 (10.7) n (%)
  AE leading to treatment interruption: 61 (72.6) n (%)
  Alopecia: 26 (31.0) n (%)
  Any AE: 84 (100) n (%)
  Arthralgia: 28 (33.3) n (%)
  Asthenia: 25 (29.8) n (%)
  Blood bilirubin increased: 36 (42.9) n (%)
  Conjugated bilirubin increased: 11 (13.1) n (%)
  Decreased appetite: 25 (29.8) n (%)
  Diarrhoea: 42 (50.0) n (%)
  Dry mouth: 29 (34.5) n (%)
  Dry skin: 10 (11.9) n (%)
  Dysgeusia: 20 (23.8) n (%)
  Epistaxis: 28 (33.3) n (%)
  Fatigue: 23 (27.4) n (%)
  Hyperbilirubinaemia: 28 (33.3) n (%)
  Hyperphosphataemia: 20 (23.8) n (%)
  Hypertension: 14 (16.7) n (%)
  Jaundice: 27 (32.1) n (%)
  Mucosal inflammation: 10 (11.9) n (%)
  Myalgia: 11 (13.1) n (%)
  Nasal dryness: 13 (15.5) n (%)
  Nausea: 11 (13.1) n (%)
  Onycholysis: 11 (13.1) n (%)
  Palmar-plantar eryrthodysaestesia: 30 (35.7) n (%)
  Related AE: 82 (97.6) n (%)
  Related SAEs: 14 (16.7) n (%)
  Stomatitis: 34 (40.5) n (%)
  Vomiting: 9 (10.7) n (%)
  Weight decreased: 19 (22.6) n (%)
All doses, N=84
  patients with at least one AE during treatment: 84 patients
Capsule 100 mg (n=1)
  AE leading to death: 0 n (%)
  AE leading to discontinuation: 0 n (%)
  AE leading to dose reduction: 0 n (%)
  AE leading to treatment interruption: 1 (100) n (%)
  Alopecia: 0 n (%)
  Any AE: 1 (100) n (%)
  Arthralgia: 0 n (%)
  Asthenia: 0 n (%)
  Blood bilirubin increased: 0 n (%)
  Conjugated bilirubin increased: 0 n (%)
  Decreased appetite: 0 n (%)
  Diarrhoea: 0 n (%)
  Dry mouth: 0 n (%)
  Dry skin: 0 n (%)
  Dysgeusia: 0 n (%)
  Epistaxis: 0 n (%)
  Fatigue: 0 n (%)
  Hyperbilirubinaemia: 0 n (%)
  Hyperphosphataemia: 0 n (%)
  Hypertension: 0 n (%)
